Source: PubChem (several laboratories)
NR2F2 inh: NR2F2 (human) inhibition, primary screen; P24468; HEK293T NGFI-A luciferase reporter, luminescence; inhibition, % at 8.6 µM; 0.7% of 370,000 active;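 active = inhibition above a per-plate cutoff, mean inhibition of test wells between control levels plus 3 SD, cut at about 38% in these data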;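 also: cells cotransfected with COUP-TFII expression vector driving the NGFI-A reporter; 0% = median of COUP-TF2 test wells and 100% = reporter-only cells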
CHT PAM: human CHT allosteric activation | Q9GZV3 | CHT-expressing cells, membrane potential dye, choline EC20; hits give high values; LV-AA mutant CHT in HEK293 cells | B-score at 10 µM | 0.49% of 310,000 active;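 active = initial fluorescence not abnormally high and integrated response B-score, plate-corrected, over 3 SD above library mean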
Target sequence (Q9GZV3 whole entry, looked up): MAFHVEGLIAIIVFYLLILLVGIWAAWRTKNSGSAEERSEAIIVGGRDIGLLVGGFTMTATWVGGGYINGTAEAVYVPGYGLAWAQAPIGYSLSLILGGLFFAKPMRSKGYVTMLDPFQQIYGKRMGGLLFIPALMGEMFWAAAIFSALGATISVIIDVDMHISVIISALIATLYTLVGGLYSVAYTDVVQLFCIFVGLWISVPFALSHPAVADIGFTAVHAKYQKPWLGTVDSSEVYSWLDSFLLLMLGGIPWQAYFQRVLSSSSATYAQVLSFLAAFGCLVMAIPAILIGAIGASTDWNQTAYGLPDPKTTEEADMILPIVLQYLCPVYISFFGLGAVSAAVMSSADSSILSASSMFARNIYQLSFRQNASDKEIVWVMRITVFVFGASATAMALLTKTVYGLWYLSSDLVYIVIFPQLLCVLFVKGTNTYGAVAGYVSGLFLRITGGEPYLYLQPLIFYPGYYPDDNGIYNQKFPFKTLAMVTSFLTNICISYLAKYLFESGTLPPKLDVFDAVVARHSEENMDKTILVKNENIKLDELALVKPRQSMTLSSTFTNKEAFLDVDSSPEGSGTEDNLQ
GalR3 antag: human GalR3 antagonism. inhibition, % at 3 µM. AID 651719. 0.44% of 360,000 active. O60755. HEK293 GalR3-CNG cAMP membrane potential fluorescence; galR3 body fused to GalR1 C-terminus;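 active = inhibition above the screen-wide average plus 3 SD, cut at about 13% in these data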;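 also: forskolin and galanin both at EC90 stimulate the cells; cAMP rise reported by CNG channel membrane potential dye signal; 0% = forskolin plus galanin with DMSO and 100% = forskolin alone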
NR2E3 ag-1: agonists of human nuclear receptor NR2E3 | inhibition of corepressor binding, % at 4.78 µM | 0.12% of 320,000 active | Q9Y5X4 | GST-NR2E3/biotin-RetCOR TR-FRET, 1536-well;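 active = percent inhibition above the cutoff of mean plus 3 SD of all tested compounds, set per screening campaign, cut at about 20% in these data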;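 also: 0% = DMSO wells and 100% = biotin wells as full block of FRET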
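Material – GST-tagged NR2E3 plus biotinylated RetCOR corepressor · Quantity – NR2E3 fusion 1.35 nM · Times – 5 h incubation at 4 °C · Medium – pH 7.5 Tris-based buffer · Technique – TR-FRET, Eu(K)-anti-GST donor, streptavidin-D2 acceptor, ex 340, em 617/671 nm · Benchmarks – high control biotin, low control 0.6% DMSO · Format – 1536-well plates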
NR2E3 ag-2: agonists of human NR2E3 nuclear receptor; Q9Y5X4; CHO-S Gal4-NCOR/VP16-NR2E3 two-hybrid, luciferase; inhibition of corepressor binding, % at 3.98 µM; 0.35% of 360,000 active; AID 602229;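 active = inhibition above the mean of all tested compounds plus 3 SD, cut at about 70% in these data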;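 also: 0% = DMSO with NR2E3 transfected cells and 100% = cells lacking NR2E3 construct; higher means lower luciferase signal from less NR2E3 corepressor binding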
CHT block: inhibits the human high affinity choline transporter; Q9GZV3; 0.86% of 310,000 active; CHT-expressing cells, membrane potential dye, choline response; hits give low values; AID 488975; B-score at 10 µM;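 active = B-score over 3 SD under the library average, and starting fluorescence ratio not unusually high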;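 also: choline stimulus applied at its EC90 after an EC20 pre-addition; B-score computed on integrated fluorescence ratio after choline addition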
VP16 Luc counter: inhibits VP16 reporter, flagging COUP-TFII antagonist hits; 25% of 2,500 active; shares compounds with NR2F2 inh; inhibition, % at 8.5 µM; HEK293 Gal4-VP16 luciferase reporter, luminescence; in the data active = inhibition above about 13%
NR2F2 inh conf: COUP-TFII (NR2F2) inhibition, confirmation assay. shares compounds with NR2F2 inh. HEK293 NGFI-A luciferase reporter, luminescence. inhibition, % at 8.5 µM. 45% of 2,500 active. AID 687008;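 active = mean inhibition over three repeats above a set limit taken from the earlier primary screen, cut at about 38% in these data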;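 also: 100% = cells given the luciferase reporter alone without the COUP-TF2 vector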
Starred values were filed as active, the others as inactive; i = inactive; / = no result given. This is a sample that favours compounds with a hit; in the whole collection about 2.3% have one here.

SMILES | NR2F2 inh | CHT PAM | GalR3 antag | NR2E3 ag-1 | NR2E3 ag-2 | CHT block | VP16 Luc counter | NR2F2 inh conf
O=S(=O)(c1ccccc1)c1ncc(C(F)(F)F)cc1O | 5 | i | 4 | -5 | 0 | i | / | /
CC(C)C[C@H](NC1(C(=O)NC2CCCCC2)CCCCC1)C(=O)NCCc1c[nH]c2ccccc12 | 12 | / | / | / | / | / | / | /
COc1ccc(C(=O)C2CCN(c3ncnc4sccc34)CC2)cc1 | 76* | / | / | / | / | / | 5 | 68*
Fc1ccc(Cn2cnc3ccccc32)cc1 | -10 | i | -6 | 2 | 15 | i | / | /
N/C(=N\OC(=O)c1ccc2ccccc2c1)c1ccccn1 | 45* | i | -2 | 3 | -29 | i | -174 | -63
Cc1ccc2c(c1)N(CCCC(=O)NCc1cccs1)C(=O)CO2 | 4 | / | / | / | / | / | / | /
Cn1c(Cc2cccs2)nnc1SCC(=O)Nc1ccc2cn[nH]c2c1 | 42* | / | / | / | / | / | -13 | 5
O=C(c1cccs1)N1CCN=C1SCc1ccc(F)cc1 | 6 | i | -2 | -2 | -4 | i | / | /
CCCN(CC1CC1)c1nc(C)nc2c1nnn2Cc1ccccc1 | -5 | / | / | / | / | / | / | /
CN(C)c1ccc(Nc2ncnc3ccc(Br)cc23)cc1 | 38* | i | -8 | -1 | -63 | i | -6 | 6
CCCCC(=O)N1CCN(C(=O)c2ccc3c(c2)nc(C)n3C2CCCC2)CC1 | -11 | / | / | / | / | / | / | /
COc1ccc(CC(=O)Nc2cccc(-c3nnc(-c4cccc(C)c4)o3)c2)cc1OC | 53* | i | 3 | 3 | 15 | i | -20 | 11
CCOC(=O)C1CCCCN1C(=O)CCc1c(C)nc2cc(-c3ccccc3)nn2c1C (stereo not given) | 52* | i | -4 | 3 | -9 | i | -13 | 20
COc1cc(C)ccc1C(=O)N1CCC(Oc2cccnc2)CC1 | 30 | / | / | / | / | / | / | /
COc1ccc2c(/C=C/c3cc[n+](C)cc3)c[nH]c2c1 | 38* | i | -11 | -7 | -13 | i | 7 | 39*
Cn1nc(C(C)(C)C)cc1C(=O)NCC1CCN(C(=O)C(=O)c2cc3ccccc3o2)CC1 | 41* | / | -8 | / | / | / | -3 | 11
S=C(NCCCc1cnc[nH]1)NCCCN(Cc1ccc(Cl)cc1)c1ccc(Br)cn1 | 38* | / | -3 | / | 7 | / | 10 | -2
O=C(/C=C/c1ccc([N+](=O)[O-])cc1)c1ccccc(=O)c1O | 43* | / | -3 | / | -23 | / | 10 | 59*
O=C(Nc1ccccc1)Nc1ccncc1 | -10 | i | -5 | 1 | -11 | i | / | /
CC(C)OC(=O)c1ccc(COC(=O)c2cccc(-c3nnc(-c4ccccc4)o3)c2)cc1 | -3 | i | 0 | -1 | -20 | i | / | /
O=C(COc1ccc(Cl)cc1)Nc1ccc(N2CCN(C(=O)c3ccco3)CC2)cc1 | 52* | i | -10 | 3 | 16 | i | -1 | 35
CN(Cc1ccc(OCC(O)CN2CCCCC2)cc1)Cc1ccnc2ccccc12 (stereo not given) | 59* | / | -9 | / | 29 | / | 8 | 44*
C#CCOCCOCCOCCNc1nc(N2CCN(C(=O)[C@H](CCCCN)n3cc([C@@H](N)C(C)CC)nn3)CC2)nc(N2CCN(C(=O)[C@H](CCCCN)n3cc([C@@H](N)C(C)CC)nn3)CC2)n1 (stereo not given in full) | 4 | / | / | / | / | / | / | /
Cc1ccc(NC(=O)C(c2ccccc2)C2CCCC2)cc1 (stereo not given) | -13 | / | -6 | / | -14 | / | / | /
Cc1ccccc1C(=O)N1CCN(c2ccc(NC(=O)c3ccc4c(c3)OCCO4)cc2)CC1 | 68* | i | 0 | 3 | 13 | i | 10 | 58*
SMILES | NR2F2 inh | CHT PAM | GalR3 antag | NR2E3 ag-1 | NR2E3 ag-2 | CHT block | VP16 Luc counter | NR2F2 inh conf
Cc1ccc(C2=CCN(C)C(=O)N2c2ccc([N+](=O)[O-])cc2)cc1 | 12 | / | / | / | / | / | / | /
C[C@H]1C2CC(OC(=O)Nc3cccc(F)c3)C(C2)[C@H]2CCCCN21 (stereo not given in full) | 0 | / | / | / | / | / | / | /
COc1cc(CC(=O)Nc2cccc(SC)c2)cc(OC)c1OC | 37* | i | -5 | 1 | 18 | i | -1 | 7
CC(=O)N1CCOc2ccc(S(=O)(=O)NCC3CCC(C(=O)Nc4ccc(C)cn4)CC3)cc21 (stereo not given) | 39* | i | -10 | -2 | 18 | i | 9 | 24
N#CC(C#N)c1ccnc2ccccc12 | 40* | / | 4 | / | -68 | / | 6 | 17
C=CCN1C(=O)[C@@H](CC(=O)N2CCCCC2)[C@]2(C(=O)OC)CCCCC=C12 | 24 | / | / | / | / | / | / | /
O=C(OCc1cn(Cc2c(F)cccc2F)nn1)N1CCOCC1 | 2 | / | / | / | / | / | / | /
CC(COc1cccc(F)c1)CN1CCC(C(O)(c2ccccc2)c2ccccc2)CC1 (stereo not given) | -21 | / | / | / | / | / | / | /
O=C(Cc1cccs1)NC1CCCCN(Cc2cccc(Cl)c2)C1=O (stereo not given) | -5 | / | / | / | / | / | / | /
CCOC(=O)c1c(C)nn(-c2ccc(NC(=O)c3c(C)noc3C)cc2)c1C | 5 | i | -9 | 0 | -3 | i | / | /
CC(Oc1cc2oc(=O)c3c(c2cc1Cl)CCC3)C(=O)NC1CC(C)(C)NC(C)(C)C1 (stereo not given) | 1 | i | -1 | 1 | -23 | i | / | /
Oc1cccc2cc(Nc3ccccc3)cnc12 | 55* | / | -4 | / | -13 | / | -9 | 46*
Cc1ccc(-c2csc(N3CCN(CCCn4c(-c5ccncc5)nc5ccccc54)CC3)n2)cc1 | 53* | i | 3 | 2 | 22 | i | 1 | 29
O=C(CSc1nnc(-c2cccnc2)n1-c1ccccc1)c1ccccc1Cl | -34 | / | / | / | / | / | / | /
Cc1cc(C(=O)CN2C(=O)c3ccccc3S2(=O)=O)c(C)n1C(C)C | 63* | / | -1 | 3 | 3 | / | 49* | 63*
COc1ccc(Cn2cc(COC(=O)NCC(C)C)nn2)cc1 | -14 | / | / | / | / | / | / | /
Nc1ccc(N(CCO)CCO)cc1 | -8 | i | -4 | 1 | -10 | i | / | /
CCc1ccc(C(=O)Nc2nc3ccccc3[nH]2)cc1 | 74* | i | -6 | 4 | -68 | i | -13 | 29
